Experimental data: ChEMBL document CHEMBL1687901 (J Med Chem, 2011)
In brackets after ≈: the same amount, converted by molar mass.

Assays:
Assay type in all cases: functional
[1] = tested on: Klebsiella pneumoniae; assay: Antibacterial activity against Klebsiella pneumoniae ATCC 13883 by CLSI M07-A8 method
[2] = tested on: Staphylococcus aureus; assay: Antibacterial activity against wild type Staphylococcus aureus Smith ATCC 13709 by CLSI M07-A8 method
[3] = tested on: Streptococcus pneumoniae; assay: Antibacterial activity against Streptococcus pneumoniae ATCC 49619 by CLSI M07-A8 method
[4] = tested on: Streptococcus pneumoniae; assay: Antibacterial activity against tetracycline-resistant Streptococcus pneumoniae isolate 160 harboring tet(M) gene by CLSI M07-A8 method
Procedure, shortened: (§1)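 MICs were determined by CLSI broth microdilution in freshly prepared cation-adjusted Mueller Hinton broth, kept at 4 °C before use. Defibrinated horse blood was added as appropriate. Runs met QC ranges for comparator antibiotics with ATCC quality control strains.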

[5] = tested on: Escherichia coli; assay: Antibacterial activity against Escherichia coli ATCC 25922 by CLSI M07-A8 method
[6] = tested on: Staphylococcus aureus; assay: Antibacterial activity against tetracycline-resistant Staphylococcus aureus isolate 158 harboring tet(K) gene by CLSI M07-A8 method; procedure, shortened: as §1
[7] = tested on: Escherichia coli; assay: Antibacterial activity against tetracycline-resistant Escherichia coli isolate 155 harboring tet(A) gene by CLSI M07-A8 method
Procedure, shortened: as §1, with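 “appropriate. The highest concentration tested was 32 μg/mL.” for “appropriate.”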

[8] = tested on: Staphylococcus aureus; assay: Antibacterial activity against tetracycline-resistant Staphylococcus aureus isolate 161 harboring tet(M) gene by CLSI M07-A8 method; procedure, shortened: as §1
[9] = tested on: Escherichia coli; assay: Inhibition of protein synthesis in Escherichia coli S30 extract by coupled transcription/translation assay
Procedure, shortened: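 Coupled transcription/translation used an E. coli S30 extract with a firefly luciferase reporter. Compounds were diluted in water and tested as a three-point titration in duplicate. Reactions ran 1 h at 37 °C and were stopped on ice for 5 min, then luciferase substrate was added and luminescence read. Percent inhibition was calculated against uninhibited controls averaged per plate, and IC50 derived.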

| SMILES | MIC [1] [µg/mL] | MIC [2] [µg/mL] | MIC [3] [µg/mL] | MIC [4] [µg/mL] | MIC [5] [µg/mL] | MIC [6] [µg/mL] | MIC [7] [µg/mL] | MIC [8] [µg/mL] | IC50 [9] [µg/mL] |
| --- | --- | --- | --- | --- | --- | --- | --- | --- | --- |
| CN(C)[C@@H]1C(O)=C(C(N)=O)C(=O)[C@@]2(O)C(O)=C3C(=O)c4c(O)cnc(Cl)c4C[C@H]3C[C@@H]12.Cl | 4 | 1 | 1 | 32 | 2 | 32 | > 32 | 32 |  |
| CN(C)[C@@H]1C(O)=C(C(N)=O)C(=O)[C@@]2(O)C(O)=C3C(=O)c4c(O)cnc(F)c4C[C@H]3C[C@@H]12.Cl | 0.5 | 0.063 | 0.016 | 8 | 0.25 | 8 | > 32 | 8 |  |
| CN(C)CCNc1nc(Cl)c2c(c1O)C(=O)C1=C(O)[C@]3(O)C(=O)C(C(N)=O)=C(O)[C@@H](N(C)C)[C@@H]3C[C@@H]1C2.Cl | 8 | 2 | 0.5 | 2 | 4 | 1 | 32 | 4 |  |
| CN(C)[C@@H]1C(O)=C(C(N)=O)C(=O)[C@@]2(O)C(O)=C3C(=O)c4c(O)c(NCC(C)(C)CN5CCCC5)nc(Cl)c4C[C@H]3C[C@@H]12.Cl | 4 | 0.5 | 0.031 | 0.25 | 2 | 0.125 | 8 | 2 |  |
| CN(C)CC(C)(C)CNc1nc(F)c2c(c1O)C(=O)C1=C(O)[C@]3(O)C(=O)C(C(N)=O)=C(O)[C@@H](N(C)C)[C@@H]3C[C@@H]1C2.Cl | 2 | 1 | 0.5 | 1 | 1 | 0.5 | 8 | 2 |  |
| CCCc1nc(Cl)c2c(c1O)C(=O)C1=C(O)[C@]3(O)C(=O)C(C(N)=O)=C(O)[C@@H](N(C)C)[C@@H]3C[C@@H]1C2.Cl | 32 | 1 | 1 | 4 | > 32 | 4 | > 32 | 4 |  |
| Cc1nc(Cl)c2c(c1O)C(=O)C1=C(O)[C@]3(O)C(=O)C(C(N)=O)=C(O)[C@@H](N(C)C)[C@@H]3C[C@@H]1C2.Cl | 8 | 2 | 0.5 | 8 | 8 | 16 | > 32 | 8 |  |
| CN(C)[C@@H]1C(O)=C(C(N)=O)C(=O)[C@@]2(O)C(O)=C3C(=O)c4c(O)c(-c5ccccc5)nc(Cl)c4C[C@H]3C[C@@H]12.Cl | > 32 | 1 | 8 | 8 | > 32 | 1 | > 32 | 2 |  |
| CCCNc1nc(N(C)C)c2c(c1O)C(=O)C1=C(O)[C@]3(O)C(=O)C(C(N)=O)=C(O)[C@@H](N(C)C)[C@@H]3C[C@@H]1C2.Cl.Cl | > 32 |  | 8 | > 32 | 32 |  | > 32 | > 32 | 3.4 |
| CNc1nc(Cl)c2c(c1O)C(=O)C1=C(O)[C@]3(O)C(=O)C(C(N)=O)=C(O)[C@@H](N(C)C)[C@@H]3C[C@@H]1C2.Cl.Cl.Cl | 0.5 | 0.016 | 0.016 | 4 | 0.125 | 2 | 32 | 1 |  |
| CC(C)Nc1nc(Cl)c2c(c1O)C(=O)C1=C(O)[C@]3(O)C(=O)C(C(N)=O)=C(O)[C@@H](N(C)C)[C@@H]3C[C@@H]1C2.Cl.Cl.Cl | 32 | 1 | 2 | 16 | 32 | 2 | > 32 | 4 |  |
| CC(C)CCNc1nc(Cl)c2c(c1O)C(=O)C1=C(O)[C@]3(O)C(=O)C(C(N)=O)=C(O)[C@@H](N(C)C)[C@@H]3C[C@@H]1C2.Cl.Cl.Cl | > 32 | 0.25 | 8 | 32 | > 32 | 0.25 | > 32 | 2 |  |
| COCCNc1nc(Cl)c2c(c1O)C(=O)C1=C(O)[C@]3(O)C(=O)C(C(N)=O)=C(O)[C@@H](N(C)C)[C@@H]3C[C@@H]1C2.Cl.Cl.Cl | 4 | 0.031 | 0.063 | 4 | 1 | 1 | 32 | 4 |  |
| Cc1ncc2c(c1O)C(=O)C1=C(O)[C@]3(O)C(=O)C(C(N)=O)=C(O)[C@@H](N(C)C)[C@@H]3C[C@@H]1C2.Cl.Cl | 8 | 4 | 1 | 16 | 8 | 32 | > 32 | 32 |  |
| CCCc1nc(N(C)C)c2c(c1O)C(=O)C1=C(O)[C@]3(O)C(=O)C(C(N)=O)=C(O)[C@@H](N(C)C)[C@@H]3C[C@@H]1C2.Cl.Cl | 16 | 1 | 1 | 2 | 16 | 1 | > 32 | 2 |  |
| CN(C)[C@@H]1C(O)=C(C(N)=O)C(=O)[C@@]2(O)C(O)=C3C(=O)c4c(O)cncc4C[C@H]3C[C@@H]12.Cl.Cl | 1 | 1 | 0.25 | 32 | 0.5 | 16 | > 32 | 32 |  |
| COc1ncc(O)c2c1C[C@H]1C[C@H]3[C@H](N(C)C)C(O)=C(C(N)=O)C(=O)[C@@]3(O)C(O)=C1C2=O.Cl.Cl | 1 | 0.125 | 0.063 | 16 | 0.25 | 4 | > 32 | 8 |  |
| CC(C)OCCNc1nc(Cl)c2c(c1O)C(=O)C1=C(O)[C@]3(O)C(=O)C(C(N)=O)=C(O)[C@@H](N(C)C)[C@@H]3C[C@@H]1C2.Cl.Cl.Cl | 16 | 0.5 | 0.031 | 4 | 8 | 0.25 | > 32 | 2 |  |
| CN(C)[C@@H]1C(O)=C(C(N)=O)C(=O)[C@@]2(O)C(O)=C3C(=O)c4c(O)cnc(-c5ccccc5)c4C[C@H]3C[C@@H]12.Cl.Cl | 2 | 0.063 | 0.031 | 4 | 0.5 | 1 | > 32 | 32 |  |
| CCNc1nc(Cl)c2c(c1O)C(=O)C1=C(O)[C@]3(O)C(=O)C(C(N)=O)=C(O)[C@@H](N(C)C)[C@@H]3C[C@@H]1C2.Cl.Cl.Cl | 2 | 0.031 | 0.031 | 4 | 0.5 | 0.5 | 16 | 1 |  |
| CC(C)CNc1nc(Cl)c2c(c1O)C(=O)C1=C(O)[C@]3(O)C(=O)C(C(N)=O)=C(O)[C@@H](N(C)C)[C@@H]3C[C@@H]1C2.Cl.Cl.Cl | > 32 | 0.5 | 1 | 8 | 16 | 0.5 | > 32 | 1 |  |
| CN(C)[C@@H]1C(O)=C(C(N)=O)C(=O)[C@@]2(O)C(O)=C3C(=O)c4c(cnc(-c5ccccc5)c4O)C[C@H]3C[C@@H]12.Cl.Cl | 32 | 4 | 2 | 8 | 16 | 16 | > 32 | 8 |  |
| Cc1ncc(O)c2c1C[C@H]1C[C@H]3[C@H](N(C)C)C(O)=C(C(N)=O)C(=O)[C@@]3(O)C(O)=C1C2=O.Cl.Cl | 1 | 1 | 0.25 | > 32 | 1 | 0.5 | > 32 | 32 |  |
| CCCNc1nc(Cl)c2c(c1O)C(=O)C1=C(O)[C@]3(O)C(=O)C(C(N)=O)=C(O)[C@@H](N(C)C)[C@@H]3C[C@@H]1C2.Cl.Cl.Cl | 8 | 0.063 | 0.25 | 4 |  | 0.5 | 16 | 1 | 5.3 |
| CN(C)c1ccc(O)c2c1C[C@H]1C[C@H]3[C@H](N(C)C)C(O)=C(C(N)=O)C(=O)[C@@]3(O)C(O)=C1C2=O [MINOCYCLINE] |  | 0.125 (≈ 0.273 µM) | < 0.016 | 8 (≈ 17.5 µM) | 0.5 (≈ 1.09 µM) | 0.25 (≈ 0.546 µM) | 8 (≈ 17.5 µM) | 16 (≈ 35 µM) |  |
| CN(C)c1cc(CNCC(C)(C)C)c(O)c2c1C[C@H]1C[C@H]3[C@H](N(C)C)C(O)=C(C(N)=O)C(=O)[C@@]3(O)C(O)=C1C2=O [OMADACYCLINE] | 2 (≈ 3.59 µM) | 0.5 (≈ 0.898 µM) | 0.031 (≈ 0.0557 µM) | 0.125 (≈ 0.225 µM) | 2 (≈ 3.59 µM) | 0.25 (≈ 0.449 µM) | 16 (≈ 28.7 µM) | 2 (≈ 3.59 µM) |  |
